Source: PubChem
C2C12 statin: suppression of simvastatin myotoxicity; C2C12 myotubes + simvastatin, ATP luminescence, 48 h; scaled: DMSO 0, geranylgeraniol control 100; 330,000 compounds, 0.78% hits; rescue of ATP level, % at 7.49 µM;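 active = mean ATP rescue above about 67%, or every replicate alone reaching that limit, limit read from the data, passing the limit was not always enough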;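 note: myotubes were challenged with 10 µM simvastatin during compound exposure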
PGC1a acetyl inh: lowers PGC1a acetylation signal in U2OS cells | AlphaScreen anti-acetyl-lysine; with virally co-expressed GCN5 acetyltransferase | inhibition, % at 15.6 µM | 350,000 compounds, 0.17% hits;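 active = every replicate shows inhibition of at least 40%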;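 note: 0% = neutral control wells and 100% = positive control wells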
Ecoli rRNA inh: inhibits bacterial ribosomal RNA function over humanized ribosomes | E. coli WT GFP vs humanized-ribosome RFP mutants, fluorescence, 24 h; active compounds read low; DMSO median 0, no signal -100 | GFP signal change (wild-type ribosome), % (concentration not given with the values) | 350,000 compounds, 1.6% hits;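 active = significant combined selectivity score with lowered wild-type GFP, culture density cut under 30%, mutant RFP and density less affected; inactive = any of these conditions unmet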
SIRT5 block: sirtuin-5 (human) deacylase inhibition; inhibition, % at 15 µM; 330,000 compounds, 1.1% hits; Q9NXA8; Purified SirT5, succinyl-peptide AMC, trypsin-coupled fluorescence; AID 652115; in the data active = inhibition above about 15%
Target sequence (Q9NXA8 whole entry, looked up): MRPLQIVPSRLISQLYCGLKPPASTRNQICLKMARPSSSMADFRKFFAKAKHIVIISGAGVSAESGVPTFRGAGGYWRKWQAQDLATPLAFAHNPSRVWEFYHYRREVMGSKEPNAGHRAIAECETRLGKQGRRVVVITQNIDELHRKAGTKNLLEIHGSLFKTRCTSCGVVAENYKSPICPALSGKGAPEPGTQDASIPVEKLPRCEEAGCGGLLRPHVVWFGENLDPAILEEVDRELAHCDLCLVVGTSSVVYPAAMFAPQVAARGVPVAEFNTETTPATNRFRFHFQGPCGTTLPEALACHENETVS
Cneo AK release: Cryptococcus neoformans lysis via adenylate kinase release. 360,000 compounds, 0.2% hits. lysis activity, % at 15 µM. C. neoformans lysis, adenylate kinase release luminescence, 4 h; normalised: neutral wells 0, clomiphene wells 100. AID 651654;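 active = mean lysis activity across replicates of at least 80%, whatever share of replicates individually reach that level; inactive = mean lysis activity below 80%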
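Signal: Adenylate kinase release luminescence | Assay system: Log-phase Cryptococcus neoformans yeast cells | Input: Cells at 5 × 10^6 per mL | Buffer or medium: Fresh YPD growth medium | Compound: Single dose | Schedule: Static 4 h at 37 °C with compound, 1 h detection | Controls: Clomiphene | Read-out: Luminescence rise reflecting yeast cell lysis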
S100A4 inh HTS: S100A4-myosin IIA interaction inhibition; inhibition, % at 10.7 µM; 360,000 compounds, 0.14% hits; AID 652163; S100A4/TAMRA-MyoIIA peptide fluorescence polarization;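 active = mean inhibition of at least 70% across replicates, with every replicate also reaching that level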
Target sequence (P26447 whole entry, looked up): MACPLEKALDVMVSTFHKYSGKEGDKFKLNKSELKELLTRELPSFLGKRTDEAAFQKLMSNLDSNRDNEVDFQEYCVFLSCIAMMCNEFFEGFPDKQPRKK
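assay system = human S100A4 monomer with TAMRA-labelled myosin IIA peptide | also added = labelled myosin peptide probe, 5 nM | incubation = 5 min between mix addition and reading | control set = DMSO and TFP controls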
The depositor's hits bear a star; . = not tested or not shown; ! = not active in a repeat. Compounds with a hit are over-represented: about 3% of the library has one in this group of screens.

SMILES	C2C12 statin	PGC1a acetyl inh	Ecoli rRNA inh	SIRT5 block	Cneo AK release	S100A4 inh HTS
CCOc1ccccc1N(C(=O)Nc1ccc(Cl)cc1)C1=NCCS1	0	57	-21*	-5	-5	-1
O=C(C[C@H]1CC[C@H]2[C@@H](COC[C@@H](O)CN2C(=O)c2cc(Cl)cc(Cl)c2)O1)N1CCc2ccccc2C1	81*	-63	-10	.	0	.
O=C(Nc1ccc2c(c1)OCO2)N[C@@H]1CC[C@H](CCNC(=O)C2CC2)O[C@@H]1CO	-3	-13	-1	3	-4	-2
CCCC(=O)Nc1cccc(S(=O)(=O)N(C)c2ccccc2)c1	.	2	.	.	.	.
CCNC(=O)C[C@@H]1CC[C@@H]2[C@@H](COc3ccc(NC(=O)Nc4c(C)noc4C)cc3C(=O)N2C)O1	-8	7	3	2	0	-3
CC[C@]12c3[nH]c4ccccc4c3CCN1C(=O)C(CC(=O)NC/C=C(\C)CCC=C(C)C)C[C@@H]2C(=O)N1CCN(C(=O)c2ccco2)CC1 (stereo partly drawn)	10	17	3	16*	1	3
CC(C)C(OC(=O)CCC(=O)Nc1nccs1)C(=O)NC1CCCCC1 (stereo not drawn)	99*	3	18	0	-1	-4
CCOC(=O)C1=C(C)N=C2SC(C)C(=O)N2C1c1ccc(C(=O)OC)cc1 (stereo not drawn)	91*	-18	.	.	0	.
COc1ccc(-c2cnc3c(c2)C(=O)N([C@@H](C)CO)C[C@H](C)[C@@H](CN(C)Cc2ccc(C(=O)O)cc2)O3)cc1	1	1	-1	21*	0	-7
C[C@@H]1CN([C@@H](C)CO)C(=O)c2cc(NC(=O)Nc3cccc4ccccc34)ccc2O[C@@H](C)CCCCO[C@H]1CN(C)C(=O)Cc1ccccc1	.	3	0	4	-3	11
CC1CCN(C(=O)C2CCC(=O)N(Cc3ccc(Cl)cc3)C2)CC1 (stereo not drawn)	8	-4	-1	23*	1	-3
Cc1cc(CNC(=O)CC2C(=O)NCCN2Cc2ccccc2C(F)(F)F)on1 (stereo not drawn)	.	5	9	29*	.	10
O=C(Nc1cc(F)ccc1F)N1C[C@@H]2[C@H](c3ccccc31)[C@H](CO)N2Cc1ccncc1	-23	-2	-43*	22*	-7	0
CN1C(=O)c2cc(NC(=O)c3ccno3)ccc2OC[C@H]2O[C@@H](CC(=O)Nc3ccccc3)CC[C@@H]21	22	2	-2	-1	31	3
Cc1cc(=O)[nH]c(SCC(=O)NC2CCCCCCC2)n1	6	6	.	-1	5	1
C[C@H]1CN([C@@H](C)CO)C(=O)c2c(c3ccccc3n2C)-c2ccccc2CO[C@@H]1CN(C)S(=O)(=O)c1ccc(Cl)cc1	.	-2	2	-1	-3	-35
COc1ccc(NC(=O)N(C)C[C@H]2OCc3ccccc3-c3c(n(C)c4ccccc34)C(=O)N([C@H](C)CO)C[C@@H]2C)cc1	.	6	-6	14	111*	4
COc1cc(C2=NOC(C(=O)NCc3cccs3)C2)cc(OC)c1OC (stereo not drawn)	87*	2	.	.	0	.
C[C@@H]1CN([C@H](C)CO)C(=O)c2cc(NS(=O)(=O)c3cn(C)cn3)ccc2O[C@H]1CN(C)C(=O)Nc1ccccc1	-2	-7	1	23*!	-2	6
COC(=O)c1ccc2nc(-c3ccco3)c(Cc3ccccc3)n2c1	83*	-3	.	-1	0	-2
NNC(=O)c1cc2cc(OC(F)(F)F)ccc2[nH]1	4	.	-25	2	.	0
CC(C)c1ccc(NC(=O)c2ccc3c(c2)CCN3S(C)(=O)=O)cc1	-34	82*	4	-2	-1	5
CC(=O)c1ccc(NC(=S)N2CCN(C(=S)Nc3ccc(C(C)=O)cc3)C(C)C2)cc1 (stereo not drawn)	.	1	-5	4	.	-9
O=C1NC(=S)S/C1=C\C=C\c1ccc([N+](=O)[O-])o1	.	-73	-60	25*	1	-9
C=CCN(c1ccc(C(=O)Nc2ccc3c(c2)OCO3)cc1)S(C)(=O)=O	-10	93*	3	-2	.	-3
SMILES	C2C12 statin	PGC1a acetyl inh	Ecoli rRNA inh	SIRT5 block	Cneo AK release	S100A4 inh HTS
COC(=O)c1ccc2nc(-c3cccc(Cl)c3)c(Cc3ccsc3)n2c1	-5	-8	-9	0	1	-4
COc1cccc(CN2CCNC(=O)C2CC(=O)NCCN2CCOCC2)c1OC (stereo not drawn)	6	.	8	2	2	-3
O=C1c2ccccc2-c2ccc(C(=O)N3CCCCC3)cc21	.	-13	-25*	-2	.	8
O=C(Nc1ccc(C(F)(F)F)cc1)N1C[C@@H]2N[C@H](C1)C2c1ccc(-c2cccc(F)c2)cc1 (stereo partly drawn)	.	62*!	-58	15*!	.	-3
COc1ccccc1S(=O)(=O)N[C@H]1CC[C@@H](CCNC(=O)C2CCC2)O[C@@H]1CO	-3	-13	1	12	0	-4
O=C(NC[C@H]1N[C@H](CO)[C@@H]1c1ccc(C2=CCCC2)cc1)C1CCC1	.	.	0	1	.	-15
COc1ccc(C(=O)Oc2ccc[nH]c2=O)cc1	.	.	5	1	.	-7
O=C(c1ccc2c(c1)OCO2)N1CC(=O)N2[C@H](C1)[C@H](c1ccc(C#Cc3ccccc3)cc1)[C@@H]2CO	.	-1	2	1	.	-4
COC(=O)c1sc(=S)n(Cc2ccccc2)c1C	14	5	-24*	2	-2	-3
CC(=O)c1sc(-c2ccc(Cl)cc2)cc1N	.	.	-30*	-1	.	-1
Cc1ccc(Cc2c(-c3ccc(F)cc3)nc3cc(C)ccn23)cc1	23	.	0	15*	7	-7
CN1OC[C@@H]2CN(Cc3ccccc3)[C@H](c3ccc(-n4ccnc4)cc3)C[C@@H]21	4	-9	-32*	-2	-2	-3
Cc1ccc(-c2c[n+](CC(=O)c3cccs3)c3n2CCC3)cc1	.	10	-44*	0	.	-7
CCC(=O)N/C(N)=N/c1nc(C)c2cc(C)c(C)cc2n1	.	2	-8	18*	-1	24
O=S(=O)(O/N=C1\CCCc2ccccc21)c1ccccc1	.	-1	.	.	-1	.
COc1ccccc1C(CC(=O)c1ccccc1)CC(=O)c1ccccc1	9	-4	-12	3	.	1
CCOc1cc(-c2nc3ccccc3s2)ccc1O	6	0	-35*	7	6	3
O=C(CCCCCN1C(=O)c2ccccc2C1=O)Nc1ccc2c(c1)OCCO2	109*	-8	.	.	-2	.
